# Assay outcomes deposited in PubChem BioAssay by several laboratories.
# Shown are actives, neighbours in structure and some others; about 4.5% of the full set was active somewhere.
# NS3 helicase inh: inhibitors of Hepatitis C virus NS3 helicase; NS3 helicase DNA unwinding, Cy5 molecular beacon fluorescence; inhibition, % at 10.9 µM; actives 0.56% (n = 290,000);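 active means inhibition above the mean of all tested compounds plus 3 SD, set per campaign, cut at about 35% in these data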;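 further: 0% = DMSO wells and 100% = thioflavine S control wells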
#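 Assay system: hepatitis C virus NS3 helicase domain fragment enzyme. Also added: annealed dual-labelled DNA beacon duplex, ATP-started. Timing: 1 h reaction at 25 °C, ATP-initiated. Technique: Cy5 fluorescence at 0 and 60 min, beacon hairpin quenching. Evaluation: % inhibition of unwinding. Replication: one well per compound.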
# UPR CHOP act: activators of apoptotic arm of unfolded protein response (CHOP). actives 0.34% (n = 330,000). activation, % at 10 µM. CHO-CHOP luciferase reporter, UPR activation, luminescence; percent of tunicamycin response over DMSO baseline;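 active means at 10 µM dose, activation of 40% or more, normalized to positive control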;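 further: 100% = tunicamycin at 10 µg/mL and 0% = DMSO alone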
#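 Test system: CHO-CHOP cells, stable luciferase reporter of PERK-eIF2a-CHOP signalling | Quantity: 500 CHO-CHOP cells per well | Buffer or medium: F12 plus 10% serum | Compound dosing: 10 µM single point, 0.5% DMSO | Schedule: 6 h compound treatment, 37 °C | Signal: Luciferase luminescence | Control set: Tunicamycin high control, DMSO low control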
# p97 ATPase inh: inhibitors of human p97 ATPase | P55072 | actives 0.42% (n = 220,000) | recombinant p97 ATPase, Kinase-Glo ATP luminescence, 3 h | inhibition, % at 8 µM; in the data active means inhibition above about 15%;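 further: 0% = DMSO vehicle and 100% = wells lacking enzyme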
# Target sequence (P55072 whole entry, looked up): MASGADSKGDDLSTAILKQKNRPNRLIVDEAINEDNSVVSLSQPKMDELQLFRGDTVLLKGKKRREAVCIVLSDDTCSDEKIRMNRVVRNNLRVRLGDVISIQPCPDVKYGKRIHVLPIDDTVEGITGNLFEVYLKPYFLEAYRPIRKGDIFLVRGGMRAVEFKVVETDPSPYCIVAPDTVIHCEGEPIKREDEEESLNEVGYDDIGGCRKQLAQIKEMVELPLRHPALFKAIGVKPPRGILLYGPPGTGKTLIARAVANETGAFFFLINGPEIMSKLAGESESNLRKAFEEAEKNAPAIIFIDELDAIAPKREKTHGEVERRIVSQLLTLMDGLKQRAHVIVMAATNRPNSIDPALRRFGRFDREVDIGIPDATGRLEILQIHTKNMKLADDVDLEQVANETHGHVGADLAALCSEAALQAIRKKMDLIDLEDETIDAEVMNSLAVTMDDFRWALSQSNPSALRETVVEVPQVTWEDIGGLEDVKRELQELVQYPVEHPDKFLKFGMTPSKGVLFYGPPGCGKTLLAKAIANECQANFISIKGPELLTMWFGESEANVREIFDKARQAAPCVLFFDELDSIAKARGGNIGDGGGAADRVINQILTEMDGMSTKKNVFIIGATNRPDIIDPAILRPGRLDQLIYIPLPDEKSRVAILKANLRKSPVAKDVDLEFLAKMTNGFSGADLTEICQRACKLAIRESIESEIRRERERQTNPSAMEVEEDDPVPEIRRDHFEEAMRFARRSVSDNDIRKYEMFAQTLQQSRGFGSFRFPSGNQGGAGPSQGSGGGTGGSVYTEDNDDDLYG
# CHOP inhibitor: CHOP inhibition in unfolded protein response. CHO-K1 CHOP-promoter luciferase, tunicamycin-induced, 15-18 h. inhibition, % at 10 µM. AID 2732. actives 3.8% (n = 220,000);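 active means compounds that reduced the stress-induced luciferase reporter signal by more than about 70% of percent inhibition, limit read from the data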;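 further: 0% = tunicamycin plus vehicle and 100% = wells without tunicamycin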
# PfM18AAP inh-1: blocks P. falciparum M18 aspartyl aminopeptidase; inhibition, % at 7.35 µM; actives 1.2% (n = 290,000); recombinant PfM18AAP, H-Glu-NHMec fluorogenic cleavage;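 active means inhibition above the campaign mean inhibition over all tested compounds plus 3 SD, cut at about 28% in these data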;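 further: 0% = plate median of test compound wells and 100% = 2 mM ZnCl2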
# XBP1 UPR activ: activators of adaptive arm of unfolded protein response (XBP1); CHO-XBP1 luciferase reporter, IRE1-XBP1 UPR activation, luminescence; percent of tunicamycin response, DMSO as zero; AID 463104; actives 0.33% (n = 330,000); activation, % at 20 µM;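 active means versus positive control, 20 µM dose yields 30% or more activation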;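 further: 100% = tunicamycin at 10 µg/mL and 0% = DMSO only wells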
#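 Material: CHO cell line with stable XBP1 luciferase reporter; buffer or medium: F12 medium containing 10% fetal bovine serum; compound: single point, 20 µM final compound, 1% DMSO; incubation: 6 h treatment, 37 °C; measured by: glow luminescence from Steady-Glo reagent; evaluation: activation, % of tunicamycin; control set: tunicamycin high, DMSO low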
# PfM18AAP inh-2: confirmation of Plasmodium falciparum M18 aspartyl aminopeptidase inhibitors. recombinant PfM18AAP, H-Glu-NHMec fluorogenic cleavage. actives 28% (n = 2,400). shares compounds with PfM18AAP inh-1. AID 2170. inhibition, % at 7.35 µM;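 active means mean inhibition over replicate wells above the hit cutoff set for the earlier primary screen, cut at about 29% in these data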;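 further: 0% = median of test compound wells and 100% = 2 mM ZnCl2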
# CTSL1 confirm: counter-screen for PFM18AAP inhibitors: confirmation of human cathepsin L inhibitors | shares compounds with PfM18AAP inh-1 | purified cathepsin L1, Z-Leu-Arg-MCA fluorescence | inhibition, % at 5.96 µM | 2,400 tested, under 10 active;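 active means average inhibition across replicates above the hit cutoff set in the earlier primary screen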;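 further: 0% = median of test compound wells and 100% = Z-Phe-Ala-diazomethylketone 1 µM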
# An asterisk follows results filed as active; nt = no result given.
SMILES,NS3 helicase inh,UPR CHOP act,p97 ATPase inh,CHOP inhibitor,PfM18AAP inh-1,XBP1 UPR activ,PfM18AAP inh-2,CTSL1 confirm
CCOC(=O)c1[nH]c2ccc(F)cc2c1NC(=O)c1ccccc1C(=O)O,18,1,nt,nt,33*,-3,-34,3
Oc1ccccc1N=Cc1ccc[nH]1,6,-1,5,9,35*,3,17,-1
S=C(NNC(=S)Nc1ccccc1)Nc1ccccc1,15,4,nt,nt,50*,5,1,-1
Cc1cccc2sc(NC(=O)C3CC3)nc12,6,2,nt,nt,5,2,nt,nt
Cc1ccc(-c2nn(-c3ccccc3)cc2/C=N/NS(=O)(=O)c2ccccc2)cc1,-3,4,0,69,3,6,nt,nt
O=C(NNc1ccc(Cl)nn1)c1ccc(Cl)cc1,12,-3,-4,-8,38*,-1,-4,-2
Cc1ccc(C(=O)COC(=O)CNC(=O)CNC(=O)c2ccc(C)cc2)cc1,-4,2,1,1,1,-1,nt,nt
C/C(=N\Nc1ccc(C(=O)O)cc1)c1ccc2c(c1)Nc1ccccc1S2,-33,3,6,8,28,-3,nt,nt
Cc1cc(F)ccc1NC(=O)Cn1c(C)csc1=O,nt,-1,nt,nt,nt,0,nt,nt
CN(Cc1ccccc1)C1CCNCC1,3,2,nt,nt,-8,0,nt,nt
O=c1c2c([N+](=O)[O-])cc([N+](=O)[O-])cc2sn1Cc1ccccc1,17,8,nt,nt,79*,-5,72*,2
CC(C)(C)C1CCc2c(sc(NC(=O)CSc3ncn[nH]3)c2C#N)C1 (configuration not stated),15,0,6,63,34*,-2,-17,1
OCCCc1ccc(O)c(O)c1,5,-2,2,-1,45*,-1,27,3
Cc1c(C#N)c(O)n(CCO)c(=O)c1N=Nc1ccc(S(N)(=O)=O)cc1,3,-3,-1,-8,35*,0,-37,13
O=C(NCc1cccnc1)c1ccc(-c2ccc(Cl)cc2)o1,-13,0,5,29,-5,3,nt,nt
CC(C)c1ccc(N(C(=O)CNC(=O)c2ccco2)C(C(=O)NC2CCCC2)c2cccnc2)cc1 (configuration not stated),-1,0,nt,nt,-3,2,nt,nt
COc1ccc(C(=O)NNC(=S)NC(=O)c2ccc(OC)cc2)cc1,1,-1,nt,nt,-2,-3,nt,nt
Cc1oc2c(O)c(O)ccc2c(=O)c1-c1ccc(Cl)cc1,9,2,nt,nt,44*,-1,19,-3
COc1cccc(OC)c1OCCCCc1c(C)n[nH]c1C,-8,-1,-3,-6,-12,-2,nt,nt
N#CCC(=O)N/N=C1\CCCCC1C1CCCCC1 (configuration not stated),8,1,5,19,44*,1,-29,-6
CC1CN(S(=O)(=O)c2cccc(C(=O)N(CCc3ccccc3)Cc3ccccc3)c2)CC(C)O1 (configuration not stated),nt,-1,nt,nt,nt,1,nt,nt
COc1cc(NS(=O)(=O)c2c(C)[nH]c(C)c2C(=O)N2CCCCC2)cc(OC)c1OC,15,2,nt,nt,-7,-2,nt,nt
Cc1cc(C)nc(SSc2nc(C)cc(C)n2)n1,5,3,nt,nt,61*,-2,28,5
COc1ccc(NC(=O)CN(C)C(=O)c2c(C)nn(Cc3ccc(C)cc3)c2Cl)cc1,nt,1,nt,nt,nt,-1,nt,nt
COc1cccc(NC(=O)c2ccccc2C(F)(F)F)c1,6,2,3,-7,7,-2,nt,nt
SMILES,NS3 helicase inh,UPR CHOP act,p97 ATPase inh,CHOP inhibitor,PfM18AAP inh-1,XBP1 UPR activ,PfM18AAP inh-2,CTSL1 confirm
O=c1c(-n2cncn2)c[nH]n1-c1cccc(Cl)n1,0,-2,-2,-10,67*,-3,-14,-7
Cc1ccc(N2C(=O)c3ccccc3C2C(=O)c2ccc(C)c(C)c2O)cc1 (configuration not stated),15,2,5,-5,42*,0,-18,1
O=C(COC(=O)c1ccc(F)cc1F)Nc1cc(S(=O)(=O)N2CCOCC2)ccc1Cl,nt,5,nt,nt,nt,0,nt,nt
CC1=Nc2ccccc2N=C(NC(=O)c2ccccc2)C1c1ccccc1 (configuration not stated),3,0,2,27,-2,-3,nt,nt
O=C(NNc1ccccc1[N+](=O)[O-])Nc1ccc(F)cc1,4,1,-2,6,38*,-1,1,4
Cc1cc(C)c(S(=O)(=O)Nc2ncn[nH]2)cc1C,23,1,nt,nt,42*,-5,11,-2
N=Nc1c(O)n(CC(=O)Nc2ccccc2)c2ccccc12,-4,2,nt,nt,13,-3,nt,nt
CNC(=O)c1c(NC(=O)C2=COCCO2)sc2c1CCCC2,3,3,nt,nt,0,-5,nt,nt
CCOC(=O)C(C)Sc1nc2c(c(=O)[nH]c(=O)n2C)n1C/C=C(/C)Cl (configuration not stated),-5,0,-3,-14,37*,5,3,3
COc1cc(OC)cc(C(=O)Nn2cnnc2)c1,-3,-2,6,14,36*,-2,30*,3
Oc1c(C(c2ccc(Cl)cc2)N2CCCC2)cc(Cl)c2cccnc12 (configuration not stated),26,11,4,4,-3,3,nt,nt
C=CCc1c(O)c(CC)cc2c(C)cc(=O)oc12,4,0,-7,1,-16,-1,nt,nt
Cc1ccc(NC(=S)NNS(=O)(=O)c2ccc3ccccc3c2)cc1Cl,11,2,1,10,7,-2,nt,nt
COCCCNC(=S)N/N=C/c1ccc(OC)c(Br)c1,-6,-2,2,5,2,5,nt,nt
Cc1sc2nc(SCC(=O)N3CCOCC3)[nH]c(=O)c2c1-c1ccccc1,8,-2,nt,nt,6,-3,nt,nt
